Test results as given in ChEMBL document CHEMBL4325889, “Natural products hybrids: 3,5,4'-Trimethoxystilbene-5,6,7-trimethoxyflavone chimeric analogs as potential cytotoxic agents against diverse human cancer cells” (Eur J Med Chem, 2019).

How the values were obtained:
Format in all cases: functional
SNB-19 = assay: Growth inhibition of human SNB19 cells at 10 uM after 48 hrs by SRB assay relative to control; conditions: SNB-19, 48 h, read-out: GI
Procedure, shortened: (§1)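 NCI screen against its human cancer cell line panel by the standard NCI protocol, SRB protein stain. Single dose of 10 μM. Percent growth inhibition versus control; values above 100% mean the cell population fell below the starting number. Each value is the mean of duplicates.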

UO-31 = assay: Growth inhibition of human UO31 cells at 10 uM after 48 hrs by SRB assay relative to control; conditions: UO-31, 48 h, read-out: GI; procedure, shortened: as §1
OVCAR-8 = assay: Growth inhibition of human OVCAR8 cells at 10 uM after 48 hrs by SRB assay relative to control; conditions: OVCAR-8, 48 h, read-out: GI
Procedure, shortened: (§2)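 Screened at the National Cancer Institute by the standard NCI protocol using the sulforhodamine B assay, which measures cellular protein. Single dose of 10 µM. Result is percent growth inhibition; values above 100% mean cell number fell below the initial population. Values are the average of duplicates.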

UACC-62 = assay: Growth inhibition of human UACC62 cells at 10 uM after 48 hrs by SRB assay relative to control; conditions: UACC-62, 48 h, read-out: GI; procedure, shortened: as §1
HCT-15 = assay: Growth inhibition of human HCT15 cells at 10 uM after 48 hrs by SRB assay relative to control; conditions: HCT-15, 48 h, read-out: GI; procedure, shortened: as §2
KM12 = assay: Growth inhibition of human KM12 cells at 10 uM after 48 hrs by SRB assay relative to control; conditions: KM12, 48 h, read-out: GI; procedure, shortened: as §2
NCI-H226 = assay: Growth inhibition of human NCI-H226 cells at 10 uM after 48 hrs by SRB assay relative to control; conditions: NCI-H226, 48 h, read-out: GI; procedure, shortened: as §2
HOP-62 = assay: Growth inhibition of human HOP62 cells at 10 uM after 48 hrs by SRB assay relative to control; conditions: HOP-62, 48 h, read-out: GI; procedure, shortened: as §2
SF-268 = assay: Growth inhibition of human SF268 cells at 10 uM after 48 hrs by SRB assay relative to control; conditions: SF-268, 48 h, read-out: GI; procedure, shortened: as §2
SN12C = assay: Growth inhibition of human SN12C cells at 10 uM after 48 hrs by SRB assay relative to control; conditions: read-out: GI; procedure, shortened: as §2
Malme-3M = assay: Growth inhibition of human MALME-3M cells at 10 uM after 48 hrs by SRB assay relative to control; conditions: read-out: GI; procedure, shortened: as §2
ACHN = assay: Growth inhibition of human ACHN cells at 10 uM after 48 hrs by SRB assay relative to control; conditions: read-out: GI; procedure, shortened: as §2
786-0 = assay: Growth inhibition of human 786-0 cells at 10 uM after 48 hrs by SRB assay relative to control; conditions: 786-0, 48 h, read-out: GI; procedure, shortened: as §2
A549 = assay: Growth inhibition of human A549 cells at 10 uM after 48 hrs by SRB assay relative to control; conditions: A549, 48 h, read-out: GI; procedure, shortened: as §2
NCI-H322M = assay: Growth inhibition of human NCI-H322M cells at 10 uM after 48 hrs by SRB assay relative to control; conditions: read-out: GI; procedure, shortened: as §2
MDA-MB-435 = assay: Growth inhibition of human MDA-MB-435 cells at 10 uM after 48 hrs by SRB assay relative to control; conditions: MDA-MB-435, 48 h, read-out: GI; procedure, shortened: as §2
HT-29 = assay: Growth inhibition of human HT-29 cells at 10 uM after 48 hrs by SRB assay relative to control; conditions: HT-29, 48 h, read-out: GI; procedure, shortened: as §2
HCT-116 = assay: Growth inhibition of human HCT116 cells at 10 uM after 48 hrs by SRB assay relative to control; conditions: HCT-116, 48 h, read-out: GI; procedure, shortened: as §2
TK-10 = assay: Growth inhibition of human TK10 cells at 10 uM after 48 hrs by SRB assay relative to control; conditions: TK-10, 48 h, read-out: GI; procedure, shortened: as §1
COLO 205 = assay: Growth inhibition of human COLO205 cells at 10 uM after 48 hrs by SRB assay relative to control; conditions: COLO 205, 48 h, read-out: GI; procedure, shortened: as §2
NCI-H460 = assay: Growth inhibition of human NCI-H460 cells at 10 uM after 48 hrs by SRB assay relative to control; conditions: NCI-H460, 48 h, read-out: GI; procedure, shortened: as §2

SMILES | inhibition of growth at 10 µM (SNB-19) [%] | inhibition of growth at 10 µM (UO-31) [%] | inhibition of growth at 10 µM (OVCAR-8) [%] | inhibition of growth at 10 µM (UACC-62) [%] | inhibition of growth at 10 µM (HCT-15) [%] | inhibition of growth at 10 µM (KM12) [%] | inhibition of growth at 10 µM (NCI-H226) [%] | inhibition of growth at 10 µM (HOP-62) [%] | inhibition of growth at 10 µM (SF-268) [%] | inhibition of growth at 10 µM (SN12C) [%] | inhibition of growth at 10 µM (Malme-3M) [%] | inhibition of growth at 10 µM (ACHN) [%] | inhibition of growth at 10 µM (786-0) [%] | inhibition of growth at 10 µM (A549) [%] | inhibition of growth at 10 µM (NCI-H322M) [%] | inhibition of growth at 10 µM (MDA-MB-435) [%] | inhibition of growth at 10 µM (HT-29) [%] | inhibition of growth at 10 µM (HCT-116) [%] | inhibition of growth at 10 µM (TK-10) [%] | inhibition of growth at 10 µM (COLO 205) [%] | further results
COc1cccc(C(=O)Nc2cccc(-c3cc(=O)c4c(OC)c(OC)c(OC)cc4o3)c2)c1 | 29.6 | 66.7 | 47.7 | 41.1 | 46.6 | 53.9 | 28 | 30.2 | 42.6 | 38.7 | 12.8 | 42.1 | 47.2 | 44.1 | 27.1 | 23.4 | 53.6 | 46.4 | 17.2 | – | –
COc1cc2oc(-c3cccc(C(=O)Nc4ccccc4)c3)cc(=O)c2c(O)c1OC | 42.3 | 40.3 | 84.6 | 61.1 | 7.23 | 42.2 | 26.8 | 91.1 | 63 | 25.2 | 35.5 | 42 | 68.5 | 39.7 | 33.6 | 41.7 | 45.9 | 53.7 | 39.2 | 7.73 | inhibition of growth at 10 µM (NCI-H460): 66.3%
COc1ccccc1NC(=O)c1cccc(-c2cc(=O)c3c(OC)c(OC)c(OC)cc3o2)c1 | 17.5 | 69.6 | 42.7 | 46.5 | 48.4 | 34.8 | 37.2 | 30.6 | 29.3 | 34.6 | 22.9 | 43.8 | 39.2 | 31.1 | 18.9 | 22.4 | 38.6 | 31.9 | 10.4 | 14.8 | inhibition of growth at 10 µM (NCI-H460): 41.1%
COc1cccc(C(=O)Nc2cccc(-c3cc(=O)c4c(O)c(OC)c(OC)cc4o3)c2)c1 | 16.6 | 52.9 | 50.7 | 39.1 | 58.4 | 43.7 | 36.3 | 37.1 | 29.8 | 34.9 | 29.5 | 35.5 | 26.7 | 35.4 | 30.9 | 33.6 | 27.9 | 44.5 | 16.7 | 5.46 | inhibition of growth at 10 µM (NCI-H460): 45.6%
COc1ccc(NC(=O)c2cccc(-c3cc(=O)c4c(OC)c(OC)c(OC)cc4o3)c2)cc1 | 8.54 | 56.1 | 46.1 | 35.2 | 52.9 | 45.2 | 18.5 | 31 | 27.9 | 35 | 21.4 | 33.4 | 29.3 | 22.4 | 24.5 | 23.8 | 32.9 | 36.6 | 15.7 | 30.6 | inhibition of growth at 10 µM (NCI-H460): 33.9%
